Data: PMC2532710 (Nucleic Acids Research, 2008)
Entries after “also recorded” stand apart in the source; their conditions may differ.

Experiments:
[1] = tested on: replication fork substrates; details: ref K. Kepple, Ph.D. Thesis, 2006; cited from earlier work
[2] = tested on: HJ substrate; assay: 2-AP fluorescence quenching, HJ substrate; assay type: binding; details: center of both HJ and replication forks
How it was run: (§1)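 Substrates were annealed from oligos (boiled 5 min, slow-cooled), gel-purified on native 12% PAGE and quantified spectrophotometrically. After ≥10 min equilibration, emission was read at 330–430 nm (excitation 315 nm). Adenine-substituted spectra were subtracted, and fold decrease at 370 nm was taken versus no peptide.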

[3] = tested on: human RAD54 protein; details: cited from earlier work
[4] = tested on: RuvABC complex; details: cited from earlier work
[5] = tested on: protein-free HJ DNA; details: cited from earlier work
[6] = tested on: RecG helicase; details: cited from earlier work
[7] = tested on: HJ-4AP1; assay: 2-AP fluorescence titration of additional peptides, HJ-4AP1; assay type: binding; details: for 2-AP quenching / interaction with 4AP1 in HJ: 0.2 μM substrate, pH 7.8, 100 mM NaCl, 1.6% DMSO, peptide dimer 0.05-6.4 μM
How it was run: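 Test peptides (C-terminal amides, dissolved in DMSO) titrated as dimers at 0.05, 0.2, 0.8, 3.2 and 6.4 μM into 0.2 μM 2-AP-labelled HJ in 20 mM Tris-HCl pH 7.8, 100 mM NaCl, 1 mM EDTA, 1.6% DMSO at 24°C. Equilibrated ≥3 min with stirring. Excitation 315 nm, emission 365–375 nm. Adenine-substituted junction spectrum subtracted.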

[8] = tested on: replication fork substrate; assay: 2-AP fluorescence quenching, replication fork; assay type: binding; details: 2-AP fluorescence-based solution assay
How it was run: as §1

[9] = tested on: protein-free HJ DNA; assay: peptide/RecG band shift assay on HJ; assay type: binding; details: data not shown
[10] = tested on: Cre/HJ complex; details: cited from earlier work
[11] = target: T1, (WRWYCR)2 (synthetic); assay: EMSA
T1 chain: WRWYCR

[12] = target: T2, RecG (Escherichia coli, UniProt P24230 1-693); assay: EMSA
T2 sequence: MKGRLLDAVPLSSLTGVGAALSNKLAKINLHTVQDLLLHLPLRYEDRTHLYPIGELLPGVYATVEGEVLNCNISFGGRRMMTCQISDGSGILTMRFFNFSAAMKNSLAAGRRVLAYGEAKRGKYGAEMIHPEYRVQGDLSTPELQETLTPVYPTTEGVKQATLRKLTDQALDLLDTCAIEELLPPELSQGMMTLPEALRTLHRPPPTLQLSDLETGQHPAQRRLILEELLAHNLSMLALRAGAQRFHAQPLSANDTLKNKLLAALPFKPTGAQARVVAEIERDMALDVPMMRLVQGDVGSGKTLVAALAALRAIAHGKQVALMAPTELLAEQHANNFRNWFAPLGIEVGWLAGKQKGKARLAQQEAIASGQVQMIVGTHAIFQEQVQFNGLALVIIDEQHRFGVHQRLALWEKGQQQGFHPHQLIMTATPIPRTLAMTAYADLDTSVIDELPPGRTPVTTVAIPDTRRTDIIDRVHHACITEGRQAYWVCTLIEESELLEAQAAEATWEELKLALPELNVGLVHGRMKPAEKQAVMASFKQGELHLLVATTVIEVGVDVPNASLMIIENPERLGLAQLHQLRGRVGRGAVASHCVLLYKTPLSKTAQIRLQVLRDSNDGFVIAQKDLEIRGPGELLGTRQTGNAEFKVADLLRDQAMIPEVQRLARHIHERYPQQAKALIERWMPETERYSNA

[13] = tested on: HJ substrate; assay: dissociation from HJ; assay type: binding
[14] = tested on: central thymine bases of HJ; details: bound to HJ; cited from earlier work
[15] = tested on: flayed duplex DNA; details: cited from earlier work
[16] = target: T1, (WRWYCR)2; assay: 2-AP fluorescence quenching
[17] = target: T1, (WRWYCR)2; assay: 2-AP fluorescence quenching
[18] = target: T3, (KWWCRW)2 (synthetic); assay: 2-AP fluorescence quenching
T3 chain: KWWCRW

[19] = target: T4, WKHYNY (synthetic); assay: 2-AP fluorescence quenching
T4 chain: WKHYNY

In the case of (KWWCRW)2 (disulfide), the “binding to replication forks by band shift” value [1] is given as “unable to detect binding”, the “quenching of 2-AP in the center of HJ and replication forks” value [2] is given as “quench the fluorescence of 2-AP bases” and the “inhibition of D-loop unwinding activity” value [3] is given as “inhibit the D-loop unwinding activity”. For the same molecule, the “inhibition of HJ resolution by RuvABC” value [4] was “inhibit”, the IC50 ([4]; read-out: IC50, RuvABC) was about 50 nM and the “binding to free HJ DNA” value [5] was “bind specifically to free HJ DNA”. The “potency relative to (WRWYCR)2” value ([5]; data not shown) was “nearly as potent as (WRWYCR)2”, the “binding to protein-free junctions” value ([5]; gel shift and footprinting assays, data not shown) was “binds to protein-free junctions” and the “inhibition of unwinding of branched DNA substrates by RecG” value [6] was “inhibit unwinding of branched DNA substrates”. The “2-AP quenching / interaction with 4AP1 in HJ” value [7] was “interacts with 4AP1 in the HJ substrate”.

For KWWCRW, the “binding to replication fork-like substrates” value [8] was “bind to replication fork-like substrates”.

For WKHYNY, the “binding to protein-free HJ” value ([9]; gel shift assays) is given as “has not been detected; also recorded: does not bind protein-free junctions”, the “quenching effect on 2-AP with Cre/HJ complex” value [10] is given as “concentration-dependent quenching effect on 2-AP” and the “2-AP quenching / interaction with 4AP1 in HJ” value [7] is given as “does not interact; also recorded: almost no quenching”. The “2-AP quenching” value ([7]; up to 32-fold excess of peptide dimer (6.4 μM)) was “little if any effect”.

In the case of WRWYCR, the “binding to replication fork-like substrates” value [8] is reported as “bind to replication fork-like substrates”.

B1: HJ (oligos 1-4) (structured_DNA)
DNA 1: CGCGGTACGGCCGGAAGCCTGCTTTTTTATACAAGCTTAACTCCC
DNA 2: GGGAGTTAAGCTTGTATAAATGAGGTACTGTTAGGAATTCTCCAAGTGACTACGG
DNA 3: CCGTAGTCACTTGGAGAATTCCTAACAGTACCTCATTTATACCTGCAGCCGACGC
DNA 4: GCGTCGGCTGCAGGTATAAAAAAGCAGGCTTCCGGCCGTACCGCG
For B1, the Kd [11] was 12.5 nM and the binding result [12] was “binds”.

B2: RecG: monomeric RecG helicase of Escherichia coli (protein, UniProt P24230 1-693, looked up)
ATP-dependent DNA helicase …: T2 sequence
In the case of B2, the “time for half of bound RecG to dissociate” value ([13]; 0.02 μM RecG, 1 nM labeled HJ, 0.2 μM unlabeled HJ, 4°C) is reported as 25 min, the “dissociation faster than peptide complex” value ([13]; RecG/HJ vs (WRWYCR)2/HJ) is reported as about 2 X and the “Kd of RecG by gel mobility shift relative to peptide” value ([9]; 50 ng nonspecific dsDNA) is reported as “very similar”. The “increase in KMnO4 sensitivity of central thymine bases” value [14] was about 2 fold and the “fold lower affinity for flayed DNA than HJ” value [15] was at most 100 fold.

B3: Fork-4AP2 (complete fork) (structured_DNA)
DNA 1: CGCGGTACGGCCGGAAGCCTGGTTTACAATGCAAGCTTGACTGGCAGCCC
DNA 2: GCGTCGAGTCGGCTGCAGAGGTATAAAACCAGGCTTCCGGCCGTACCGCG
DNA 3: GGGCTGCCAGTCAAGCTTGCATTGT
DNA 4: TATACCTCTGCAGCCGACTCGACGC
modifications: one A of strand 4 is 2-aminopurine (AP2; underline lost)
For B3, the Kd [16] was 63.5 ± 12 nM and the binding signal [17] was 2 fold quenching (max).

B4: HJ-4AP2 (structured_DNA)
DNA 1: B3 DNA 1
DNA 2: GGGCTGCCAGTCAAGCTTGCATTGTTGGAGGTACTGTTAGGAATTCTCCAAGTGACTCGG
DNA 3: CCGAGTCACTTGGAGAATTCCTAACAGTACCTCCATATACCTCTGCAGCCGACTCGACGC
DNA 4: B3 DNA 2
modifications: one A near junction center of strand 4 is 2-aminopurine (AP2; underline lost)
With B4 the Kd [16] was 14.3 ± 3.2 nM.

B5: Lead-4AP2 (leading strand fork) (structured_DNA)
DNA 1: B3 DNA 1
DNA 2: B3 DNA 2
DNA 3: GGGCTGCCAGTCAAGCTTGCATTGT
modifications: one A of strand 4 is 2-aminopurine (AP2; underline lost)
Work on B5 yielded a Kd [16] of 132 ± 32.8 nM.

B6: Lag-4AP2 (lagging strand fork) (structured_DNA)
DNA 1: B3 DNA 1
DNA 2: B3 DNA 2
DNA 3: TATACCTCTGCAGCCGACTCGACGC
modifications: one A of strand 4 is 2-aminopurine (AP2; underline lost)
With B6 the Kd [16] was 79.2 ± 17.3 nM.

Work on GCGTCGAGTCGGCTGCAGAGGTATAAAACCAGGCTTCCGGCCGTACCGCG (ssDNA, one A is 2-aminopurine (AP2; underline lost)) [Oligo (strand 4 AP2)] yielded a Kd [16] of 731 ± 134 nM.

B7: HJ-4AP1 (structured_DNA)
DNA 1: B3 DNA 1
DNA 2: B4 DNA 2
DNA 3: B4 DNA 3
DNA 4: B3 DNA 2
modifications: one A of strand 4 is 2-aminopurine (AP1; underline lost)
B7: binds [18]; no binding [19].

B8: Flayed-4AP2 (structured_DNA)
DNA 1: B3 DNA 1
DNA 2: B3 DNA 2
modifications: one A of strand 4 is 2-aminopurine (AP2; underline lost)
Work on B8 yielded a Kd [16] of 628 ± 107 nM.
